APJ ag = activates the human apelin receptor APJ | AID 2520 | hit rate 0.11% among 330,000 | P35414 | CHO-K1 APJ PathHunter beta-arrestin, luminescence; 0% DMSO wells, 100% apelin | activation, % at 20 µM;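 active = activation more than six SD over the plate average, tested at 20 µM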;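 also: 0% = DMSO alone and 100% = apelin-13 at 10 nM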
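Material: engineered CHO-K1 APJ arrestin reporter cells; amount: 1000 CHO-K1 reporter cells seeded per well; incubation: compound stimulation 90 min at 25 °C, detection 60 min; signal: luminescent beta-gal fragment complementation, chemiluminescent substrate; read-out basis: APJ agonist activity; controls: DMSO-only wells as negative, 10 nM Apelin-13 as positive control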
EBI2 block = antagonists of human EBI2 receptor. EBI2 beta-arrestin recruitment, luminescence, 7a,25-OHC stimulated. hit rate 0.81% among 360,000. inhibition, % at 5 µM. AID 651636. P32249; in the data active = inhibition above about 38%;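 also: enzyme fragment complementation signal reports receptor beta-arrestin coupling in cells; 0% = agonist plus DMSO wells and 100% = wells without agonist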
CCR6 antagonist = blocks CCL20-driven beta-arrestin recruitment at human CCR6; P51684; CHO-K1 CCR6 PathHunter beta-arrestin, luminescence, CCL20-stimulated; inhibition, % at 20 µM; hit rate 0.49% among 340,000;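 active = compounds whose inhibition of the agonist-driven luminescence signal at 20 µM reaches about 50%, limit read from the data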;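 also: cells stimulated with CCL20 at 14 nM final; plate controls were DMSO with CCL20 for no effect and DMSO without agonist for full effect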
APJ antag = APJ receptor antagonism; CHO-K1 APJ beta-arrestin complementation, luminescence; hit rate 0.32% among 330,000; P35414; inhibition, % at 20 µM;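 active = inhibition above about 40% at 20 µM, limit read from the data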;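 also: cells challenged with 10 nM apelin-13 agonist together with compound; plate controls were apelin-13 plus DMSO wells for no effect and DMSO wells lacking apelin-13 for full effect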
CXCR6 block = blocks human CXCR6 beta-arrestin recruitment | hit rate 0.36% among 360,000 | CHO-K1 PathHunter CXCR6 beta-arrestin, luminescence | O00574 | inhibition, % at 20 µM; in the data active = inhibition above about 34%, passing the limit was not always enough;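 also: antagonist mode with CXCL16 agonist at 10 nM final; 0% = 10 nM CXCL16 with DMSO and 100% = unstimulated wells without agonist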
m5-HT2A agonist = mouse HTR2A agonism via beta-arrestin recruitment; CHO-K1 mHTR2A beta-arrestin complementation, luminescence; percent of 30 µM serotonin response; P35363; activation, % at 7.6 µM; hit rate 0.66% among 360,000;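 active = activation above a run cutoff, the mean activation of all tested compounds plus 3 SD, cut at about 14% in these data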;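 also: 0% = plate median of compound wells and 100% = 30 µM serotonin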
Target sequence (P35363 whole entry, looked up): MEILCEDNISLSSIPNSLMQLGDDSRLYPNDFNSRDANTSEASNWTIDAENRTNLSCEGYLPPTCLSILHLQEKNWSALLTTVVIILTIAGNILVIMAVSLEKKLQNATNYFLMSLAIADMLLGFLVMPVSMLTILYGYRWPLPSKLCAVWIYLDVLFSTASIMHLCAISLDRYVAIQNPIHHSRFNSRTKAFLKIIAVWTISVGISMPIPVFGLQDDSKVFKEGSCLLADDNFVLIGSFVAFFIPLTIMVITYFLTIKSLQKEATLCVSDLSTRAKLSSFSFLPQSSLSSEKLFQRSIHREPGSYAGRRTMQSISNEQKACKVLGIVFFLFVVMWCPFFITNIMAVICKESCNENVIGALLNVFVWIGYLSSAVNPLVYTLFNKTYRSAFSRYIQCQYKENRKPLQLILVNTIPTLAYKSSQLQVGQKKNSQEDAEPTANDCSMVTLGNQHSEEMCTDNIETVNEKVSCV
EBI2 antag conf = confirmation of human EBI2 receptor antagonists; shares compounds with EBI2 block; EBI2 beta-arrestin luminescence, 7a,25-OHC antagonism; inhibition, % at 5 µM; hit rate 29% among 2,400; AID 651997;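 active = inhibition of at least 50%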
EBI2 agonist = counter-screen for EBI2 antagonists: EBI2 agonist activity. 2,400 tested, under 10 active. shares compounds with EBI2 block. EBI2-expressing cells, agonist mode, luminescence, 60 min; 0% vehicle, 100% 7α,25-dihydroxycholesterol control. activation, % at 5 µM;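 active = activation of at least 50%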
bGal counter = beta-galactosidase inhibition counter-screen; inhibition, % at 5 µM; purified beta-galactosidase, luminescent Galacton Star, 15 min; shares compounds with EBI2 block; hit rate 1% among 2,400; AID 652176;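 active = replicate-average signal at least 3 plate SD below neutral wells, shown as high inhibition, flagging enzyme-inhibiting false positives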;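 also: 0% = DMSO wells with enzyme and 100% = wells lacking enzyme; higher means stronger loss of beta-gal luminescence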
* hit, by the source's call. Most compounds without a hit are left out; they make up all but 2.1% or so of the library.

What do the screens show for `Cc1ccc(N(C(=O)c2snc(C(N)=O)c2N)C(C(=O)NC2CCCC2)c2ccc(C)o2)cc1` (configuration not stated)?
APJ ag: -1.4; EBI2 block: 67.8*; CCR6 antagonist: 2.3; APJ antag: 20.4; CXCR6 block: 1.5; m5-HT2A agonist: 5.8; EBI2 antag conf: 69.9*; EBI2 agonist: -1.8; bGal counter: -20.9

What do the screens show for `CCOc1ccc(-c2c(C#N)c(N)nc3sc(C(=O)c4ccccc4)c(N)c23)cc1`?
APJ ag: -3.8; EBI2 block: 41.9*; CCR6 antagonist: 7.8; APJ antag: 5.3; CXCR6 block: 14.2; m5-HT2A agonist: 3.7; EBI2 antag conf: 20.1; EBI2 agonist: 0.8; bGal counter: 4.4

What do the screens show for `COCc1cc(C)nc(OCC(=O)N/N=C/c2ccc(O)cc2)c1C#N`?
APJ ag: -2.3; EBI2 block: 62.6*; CCR6 antagonist: 8.3; APJ antag: 1.2; CXCR6 block: 6.7; m5-HT2A agonist: 1.5; EBI2 antag conf: 41.2; EBI2 agonist: 1.5; bGal counter: 6.2

What do the screens show for `O=C(CSc1nc(Nc2ccccc2)nc(N2CCOCC2)n1)Nc1ccc(Br)cc1F`?
APJ ag: 9.5; EBI2 block: 46.1*; CCR6 antagonist: -3.7; APJ antag: -23.2; CXCR6 block: -1.4; m5-HT2A agonist: -0.6; EBI2 antag conf: -2.2; EBI2 agonist: -0.8; bGal counter: -11.9

What do the screens show for `COc1ccccc1NC(=O)Cc1nnc(SCC(=O)c2ccc(F)cc2)n1C`?
APJ ag: -0.8; EBI2 block: -1.6; CCR6 antagonist: 1.5; APJ antag: -14.1; CXCR6 block: -2.9; m5-HT2A agonist: 9.9

What do the screens show for `CCN(CC(=O)Nc1c(F)cccc1F)C(=O)/C=C/c1ccc(C)cc1`?
APJ ag: -4.9; EBI2 block: 94.5*; CCR6 antagonist: -7.6; APJ antag: 13.8; CXCR6 block: 5.3; m5-HT2A agonist: 0.7; EBI2 antag conf: 80.0*; EBI2 agonist: -1.3; bGal counter: -5.5

What do the screens show for `CC(C)(C(=O)N1CCC1(C)C(=O)NS(=O)(=O)c1ccc(Cl)s1)c1ccccc1` (configuration not stated)?
EBI2 block: 6.1; CXCR6 block: 4.0; m5-HT2A agonist: 4.7

What do the screens show for `COC(=O)c1cc(=O)n(CCc2ccc(OC)c(OC)c2)c(=Nc2ccc(F)c(Cl)c2)s1`?
APJ ag: -1.7; EBI2 block: 63.5*; CCR6 antagonist: 17.2; APJ antag: 13.9; CXCR6 block: 14.7; m5-HT2A agonist: 6.7; EBI2 antag conf: 62.1*; EBI2 agonist: -1.4; bGal counter: -7.7

What do the screens show for `Cc1cc(Cl)cc(Cl)c1OCCOc1cccc2cccnc12`?
APJ ag: -2.8; EBI2 block: 56.3*; CCR6 antagonist: 24.4; APJ antag: 20.9; CXCR6 block: -0.5; m5-HT2A agonist: 3.5; EBI2 antag conf: 39.3; EBI2 agonist: 3.7; bGal counter: 0.9

How did Cc1ccc(S(=O)(=O)NCC(=O)N2CCCC2)cc1 do in these assays?
APJ ag: -2.2; EBI2 block: -15.9; CCR6 antagonist: 1.7; APJ antag: 8.3; CXCR6 block: 3.6; m5-HT2A agonist: 6.9

How did Clc1ccc2[nH]cc(-c3nnnn3-c3ccc4ccccc4c3)c2c1 do in these assays?
APJ ag: 7.3; EBI2 block: 45.0*; CCR6 antagonist: 7.6; APJ antag: -2.7; CXCR6 block: -8.5; m5-HT2A agonist: -5.3; EBI2 antag conf: 30.3; EBI2 agonist: 1.9; bGal counter: 5.3

Results for Cc1ccc(S(=O)(=O)N2CCOC2CNC(=O)C(=O)NCCCN2CCOCC2)cc1 (configuration not stated) ?
APJ ag: 0.0; EBI2 block: 6.3; CCR6 antagonist: 1.5; APJ antag: 13.6; CXCR6 block: 3.0; m5-HT2A agonist: -1.2
